Source: ChEMBL document CHEMBL1137333, “Synthesis, radiosynthesis, and biological evaluation of carbon-11 labeled 2beta-carbomethoxy-3beta-(3'-((Z)-2-haloethenyl)phenyl)nortropanes: candidate radioligands for in vivo imaging of the serotonin transporter with positron emission tomography” (J Med Chem, 2006)

Legend:
Cynomolgus monkey [1] = assay: Uptake in anesthetized cynomolgus monkey medulla after 3.5 mins; assay type: ADME, organism-based, Medulla of organ; details: in vivo
How it was run: (§1)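 Baseline microPET scan (P4 scanner) of anesthetized cynomolgus monkeys after injection of the carbon-11 labelled nortropane tracer. Two baseline studies were run per tracer. Radioactivity was followed over time in regional brain time-activity curves.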

Cynomolgus monkey [2] = assay: Uptake in anesthetized cynomolgus monkey medulla after 6.5 mins; assay type: ADME, organism-based, Medulla of organ; details: in vivo; how it was run: as §1
Cynomolgus monkey [3] = assay: Uptake in anesthetized cynomolgus monkey medulla after 45.0 mins; assay type: ADME, organism-based, Medulla of organ; details: in vivo, 0.75 h; how it was run: as §1
Cynomolgus monkey [4] = assay: Uptake in anesthetized cynomolgus monkey cerebellum after 0.5 mins; assay type: ADME, organism-based; details: in vivo
How it was run: (§2)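 Baseline microPET (Concorde P4) regional brain time-activity curves in anesthetized cynomolgus monkey following injection of the [11C]-labelled tracer, with radioactivity followed over the scan.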

Cynomolgus monkey [5] = assay: Uptake in anesthetized cynomolgus monkey cerebellum after 3.5 mins; assay type: ADME, organism-based; details: in vivo; how it was run: as §2
Cynomolgus monkey [6] = assay: Uptake in anesthetized cynomolgus monkey cerebellum after 15.5 mins; assay type: ADME, organism-based, Macaca mulatta; details: rhesus monkey, in vivo; how it was run: as §2
Cynomolgus monkey [7] = assay: Uptake in anesthetized cynomolgus monkey cerebellum after 95.0 mins; assay type: ADME, organism-based; details: in vivo; how it was run: as §2
Cynomolgus monkey [8] = assay: Uptake in anesthetized cynomolgus monkey frontal after 65.0 mins; assay type: ADME, organism-based, Frontal cortex; details: in vivo; how it was run: as §1
Cynomolgus monkey [9] = assay: Uptake in anesthetized cynomolgus monkey frontal after 75.0 mins; assay type: ADME, organism-based, Frontal cortex; details: in vivo, 1.25 h; how it was run: as §1
Cynomolgus monkey [10] = assay: Uptake in anesthetized cynomolgus monkey frontal after 105.0 mins; assay type: ADME, organism-based, Frontal cortex; details: in vivo, 1.75 h; how it was run: as §1
Cynomolgus monkey [11] = assay: Uptake in anesthetized cynomolgus monkey occipital after 4.5 mins; assay type: ADME, organism-based, Occipital cortex; details: in vivo, 0.075 h; how it was run: as §1
Cynomolgus monkey [12] = assay: Uptake in anesthetized cynomolgus monkey occipital after 12.5 mins; assay type: ADME, organism-based, Macaca mulatta, Occipital cortex; details: rhesus monkey, in vivo; how it was run: as §1
Cynomolgus monkey [13] = assay: Uptake in anesthetized cynomolgus monkey occipital after 15.5 mins; assay type: ADME, organism-based, Macaca mulatta, Occipital cortex; details: rhesus monkey, in vivo; how it was run: as §1
Cynomolgus monkey [14] = assay: Uptake in anesthetized cynomolgus monkey occipital after 22.5 mins; assay type: ADME, organism-based, Occipital cortex; details: in vivo, 0.375 h; how it was run: as §1
Cynomolgus monkey [15] = assay: Uptake in anesthetized cynomolgus monkey occipital after 55.0 mins; assay type: ADME, organism-based, Occipital cortex; details: in vivo; how it was run: as §1
Cynomolgus monkey [16] = assay: Uptake in anesthetized cynomolgus monkey occipital after 65.0 mins; assay type: ADME, organism-based, Macaca mulatta, Occipital cortex; details: rhesus monkey, in vivo; how it was run: as §1
Cynomolgus monkey [17] = assay: Uptake in anesthetized cynomolgus monkey occipital after 85.0 mins; assay type: ADME, organism-based, Macaca mulatta, Occipital cortex; details: rhesus monkey, in vivo; how it was run: as §1
Cynomolgus monkey [18] = assay: Uptake in anesthetized cynomolgus monkey frontal after 0.5 mins; assay type: ADME, organism-based, Frontal cortex; details: in vivo; how it was run: as §2
Cynomolgus monkey [19] = assay: Uptake in anesthetized cynomolgus monkey frontal after 22.5 mins; assay type: ADME, organism-based, Frontal cortex; details: in vivo, 0.375 h; how it was run: as §1
Cynomolgus monkey [20] = assay: Ratio of uptake in putamen to cerebellum of anesthetized cynomolgus monkey after 65 mins; assay type: ADME, organism-based; details: in vivo
How it was run: (§3)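 Baseline microPET (Concorde P4) in anesthetized cynomolgus monkey after injection of the [11C]-labelled tracer. Regional time-activity curves were taken, and each region's uptake was divided by cerebellum uptake (low-SERT reference) at 65, 85 and 105 min postinjection.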

Cynomolgus monkey [21] = assay: Ratio of uptake in thalamus to cerebellum of anesthetized cynomolgus monkey after 65 mins; assay type: ADME, organism-based; details: in vivo; how it was run: as §3
Cynomolgus monkey [22] = assay: Ratio of uptake in midbrain to cerebellum of anesthetized cynomolgus monkey after 65 mins; assay type: ADME, organism-based; details: in vivo; how it was run: as §3
Cynomolgus monkey [23] = assay: Ratio of uptake in occipital to cerebellum of anesthetized cynomolgus monkey after 85 mins; assay type: ADME, organism-based; details: in vivo; how it was run: as §3
Cynomolgus monkey [24] = assay: Ratio of uptake in caudate to cerebellum of anesthetized cynomolgus monkey after 105 mins; assay type: ADME, organism-based; details: in vivo, 1.75 h; how it was run: as §3
Cynomolgus monkey [25] = assay: Ratio of uptake in putamen to cerebellum of anesthetized cynomolgus monkey after 105 mins; assay type: ADME, organism-based; details: in vivo, 1.75 h; how it was run: as §3
Cynomolgus monkey [26] = assay: Ratio of uptake in midbrain to cerebellum of anesthetized cynomolgus monkey after 105 mins; assay type: ADME, organism-based; details: in vivo, 1.75 h; how it was run: as §3
Cynomolgus monkey [27] = assay: Ratio of uptake in frontal to cerebellum of anesthetized cynomolgus monkey after 105 mins; assay type: ADME, organism-based; details: in vivo, 1.75 h; how it was run: as §3
Cynomolgus monkey [28] = assay: Ratio of uptake in occipital to cerebellum of anesthetized cynomolgus monkey after 105 mins; assay type: ADME, organism-based; details: in vivo, 1.75 h; how it was run: as §3
Cynomolgus monkey [29] = assay: Uptake in anesthetized cynomolgus monkey caudate after 9.5 mins; assay type: ADME, organism-based, Caudate nucleus; details: in vivo; how it was run: as §2
Cynomolgus monkey [30] = assay: Uptake in anesthetized cynomolgus monkey caudate after 27.5 mins; assay type: ADME, organism-based, Caudate nucleus; details: in vivo; how it was run: as §2
Cynomolgus monkey [31] = assay: Uptake in anesthetized cynomolgus monkey caudate after 35.0 mins; assay type: ADME, organism-based, Caudate nucleus; details: in vivo; how it was run: as §2
Cynomolgus monkey [32] = assay: Uptake in anesthetized cynomolgus monkey caudate after 45.0 mins; assay type: ADME, organism-based, Caudate nucleus; details: in vivo, 0.75 h; how it was run: as §2
Cynomolgus monkey [33] = assay: Uptake in anesthetized cynomolgus monkey putamen after 1.5 mins; assay type: ADME, organism-based; details: in vivo, 0.025 h
How it was run: (§4)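 Baseline microPET (Concorde P4) scan in anesthetized cynomolgus monkeys after injection of the carbon-11 labeled tracer, with no chase drug. Regional brain time-activity curves were followed over the scan. Tracer radiochemical purity and specific activity were determined by analytical HPLC at the time of injection.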

Cynomolgus monkey [34] = assay: Ratio of uptake in pons to cerebellum of anesthetized cynomolgus monkey after 65 mins; assay type: ADME, organism-based; details: in vivo; how it was run: as §3
Cynomolgus monkey [35] = assay: Ratio of uptake in thalamus to cerebellum of anesthetized cynomolgus monkey after 85 mins; assay type: ADME, organism-based; details: in vivo; how it was run: as §3
Cynomolgus monkey [36] = assay: Ratio of uptake in pons to cerebellum of anesthetized cynomolgus monkey after 85 mins; assay type: ADME, organism-based; details: in vivo; how it was run: as §3
Cynomolgus monkey [37] = assay: Ratio of uptake in medulla to cerebellum of anesthetized cynomolgus monkey after 85 mins; assay type: ADME, organism-based; details: in vivo; how it was run: as §3
Cynomolgus monkey [38] = assay: Ratio of uptake in frontal to cerebellum of anesthetized cynomolgus monkey after 85 mins; assay type: ADME, organism-based; details: in vivo; how it was run: as §3
Cynomolgus monkey [39] = assay: Uptake in anesthetized cynomolgus monkey midbrain after 27.5 mins; assay type: ADME, organism-based; details: in vivo; how it was run: as §1
Cynomolgus monkey [40] = assay: Uptake in anesthetized cynomolgus monkey midbrain after 45.0 mins; assay type: ADME, organism-based; details: in vivo, 0.75 h; how it was run: as §1
Cynomolgus monkey [41] = assay: Uptake in anesthetized cynomolgus monkey midbrain after 95.0 mins; assay type: ADME, organism-based; details: in vivo; how it was run: as §1
Cynomolgus monkey [42] = assay: Uptake in anesthetized cynomolgus monkey midbrain after 115.0 mins; assay type: ADME, organism-based; details: in vivo; how it was run: as §1
Cynomolgus monkey [43] = assay: Uptake in anesthetized cynomolgus monkey pons after 0.5 mins; assay type: ADME, organism-based; details: in vivo; how it was run: as §1
Cynomolgus monkey [44] = assay: Uptake in anesthetized cynomolgus monkey pons after 3.5 mins; assay type: ADME, organism-based; details: in vivo; how it was run: as §4
Cynomolgus monkey [45] = assay: Uptake in anesthetized cynomolgus monkey pons after 9.5 mins; assay type: ADME, organism-based; details: in vivo
How it was run: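 Carbon-11 labelled tracer injected into anesthetized cynomolgus monkeys under baseline conditions. Regional brain radioactivity was followed by microPET (Concorde microPET P4) and expressed as time-activity curves for the brain regions. Two baseline studies were run per tracer. Tracer radiochemical purity and specific activity were determined by analytical HPLC at the time of injection.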

Cynomolgus monkey [46] = assay: Uptake in anesthetized cynomolgus monkey pons after 15.5 mins; assay type: ADME, organism-based; details: in vivo; how it was run: as §4
Cynomolgus monkey [47] = assay: Uptake in anesthetized cynomolgus monkey pons after 45.0 mins; assay type: ADME, organism-based; details: in vivo, 0.75 h; how it was run: as §4
Cynomolgus monkey [48] = assay: Uptake in anesthetized cynomolgus monkey pons after 55.0 mins; assay type: ADME, organism-based; details: in vivo; how it was run: as §4
Cynomolgus monkey [49] = assay: Uptake in anesthetized cynomolgus monkey pons after 75.0 mins; assay type: ADME, organism-based; details: in vivo, 1.25 h; how it was run: as §4
Cynomolgus monkey [50] = assay: Uptake in anesthetized cynomolgus monkey pons after 85.0 mins; assay type: ADME, organism-based; details: in vivo; how it was run: as §4
Cynomolgus monkey [51] = assay: Uptake in anesthetized cynomolgus monkey putamen after 65.0 mins; assay type: ADME, organism-based; details: in vivo; how it was run: as §4
Cynomolgus monkey [52] = assay: Uptake in anesthetized cynomolgus monkey thalamus after 18.5 mins; assay type: ADME, organism-based; details: in vivo; how it was run: as §4
Cynomolgus monkey [53] = assay: Uptake in anesthetized cynomolgus monkey thalamus after 55.0 mins; assay type: ADME, organism-based; details: in vivo; how it was run: as §4
Cynomolgus monkey [54] = assay: Uptake in anesthetized cynomolgus monkey thalamus after 115.0 mins; assay type: ADME, organism-based; details: in vivo; how it was run: as §4

[11CH3]OC(=O)[C@@H]1C2CCC(C[C@@H]1c1cccc(/C=C/I)c1)N2 (some centres undefined)
Drug uptake (Cynomolgus monkey [1]): 2.62
Drug uptake (Cynomolgus monkey [2]): 5.28
Drug uptake (Cynomolgus monkey [3]): 7.21
Drug uptake (Cynomolgus monkey [4]): 0.01
Drug uptake (Cynomolgus monkey [5]): 2.19
Drug uptake (Cynomolgus monkey [6]): 5.73
Drug uptake (Cynomolgus monkey [7]): 3.46
Drug uptake (Cynomolgus monkey [8]): 3.9
Drug uptake (Cynomolgus monkey [9]): 3.73
Drug uptake (Cynomolgus monkey [10]): 3.42
Drug uptake (Cynomolgus monkey [11]): 2.44
Drug uptake (Cynomolgus monkey [12]): 4.52
Drug uptake (Cynomolgus monkey [13]): 4.69
Drug uptake (Cynomolgus monkey [14]): 5.01
Drug uptake (Cynomolgus monkey [15]): 4.58
Drug uptake (Cynomolgus monkey [16]): 4.4
Drug uptake (Cynomolgus monkey [17]): 4
Drug uptake (Cynomolgus monkey [18]): 0.01
Drug uptake (Cynomolgus monkey [19]): 4.03
Ratio (Cynomolgus monkey [20]): 1.6
Ratio (Cynomolgus monkey [21]): 1.6
Ratio (Cynomolgus monkey [22]): 1.7
Ratio (Cynomolgus monkey [23]): 1
Ratio (Cynomolgus monkey [24]): 1.7
Ratio (Cynomolgus monkey [25]): 2.1
Ratio (Cynomolgus monkey [26]): 2.4
Ratio (Cynomolgus monkey [27]): 1.2
Ratio (Cynomolgus monkey [28]): 1.1
Drug uptake (Cynomolgus monkey [29]): 4.12
Drug uptake (Cynomolgus monkey [30]): 5.41
Drug uptake (Cynomolgus monkey [31]): 5.74
Drug uptake (Cynomolgus monkey [32]): 5.77
Drug uptake (Cynomolgus monkey [33]): 0.35
Ratio (Cynomolgus monkey [34]): 1.4
Ratio (Cynomolgus monkey [35]): 1.8
Ratio (Cynomolgus monkey [36]): 1.6
Ratio (Cynomolgus monkey [37]): 1.8
Ratio (Cynomolgus monkey [38]): 1.1
Drug uptake (Cynomolgus monkey [39]): 7.14
Drug uptake (Cynomolgus monkey [40]): 7.66
Drug uptake (Cynomolgus monkey [41]): 7.11
Drug uptake (Cynomolgus monkey [42]): 7.23
Drug uptake (Cynomolgus monkey [43]): 0.01
Drug uptake (Cynomolgus monkey [44]): 1.79
Drug uptake (Cynomolgus monkey [45]): 4.69
Drug uptake (Cynomolgus monkey [46]): 5.23
Drug uptake (Cynomolgus monkey [47]): 6.02
Drug uptake (Cynomolgus monkey [48]): 6.13
Drug uptake (Cynomolgus monkey [49]): 5.92
Drug uptake (Cynomolgus monkey [50]): 5.86
Drug uptake (Cynomolgus monkey [51]): 7.06
Drug uptake (Cynomolgus monkey [52]): 6.41
Drug uptake (Cynomolgus monkey [53]): 7.12
Drug uptake (Cynomolgus monkey [54]): 6.16
